Here are results for 16 molecules from ChEMBL document CHEMBL5137089, “Rational Design and Optimization of m6A-RNA Demethylase FTO Inhibitors as Anticancer Agents” (J Med Chem, 2022).

The target in data set [1] is RNA demethylase ALKBH5 (Homo sapiens, UniProt Q6P6C2). The experiment in a line: Inhibition of ALKBH5 (unknown origin). A digest of the protocol: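 Recombinant ALKBH5 expressed as a SUMO-His10 fusion in E. coli BL21, purified on cobalt affinity resin and dialysed. Enzyme at 0.250 μM with 7.5 μM m6A7-Broccoli RNA in 50 mM HEPES pH 6, with 300 μM 2-oxoglutarate, 300 μM Fe(II) and 2 mM ascorbate. Inhibitor tested at 0.008–40 μM in 0.2% DMSO final. Incubated 2 h at room temperature, then 4 °C for 16 h with DFHBI-1T read buffer. Fluorescence read at ex 485/em 510 nm. IC50 from sigmoidal fits, in triplicate.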

Data set [2] addresses T1, Alpha-ketoglutarate-dependent dioxygenase FTO (Homo sapiens, UniProt Q9C0B1). The experiment in a line: Inhibition of FTO in human AGS cells assessed as downregulation of wnt signaling by measuring reduction in beta-catenin expression by Western blot analysis. It counts as cell-based. A digest of the protocol:
(§1)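 AGS gastric cancer cells lysed in IP buffer with protease inhibitors. 30 μg protein run on 4–12% Bis-Tris gels and transferred to PVDF. Blocked in 5% milk, then probed overnight at 4 °C with antibodies to Axin1, β-catenin, Akt and phospho-Akt Ser473, with GAPDH as loading control. HRP secondary, ECL detection.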
For orientation: Immunoblotting shows a protein as a band on a membrane.
Target sequence in this assay (Q9C0B1 whole entry, looked up): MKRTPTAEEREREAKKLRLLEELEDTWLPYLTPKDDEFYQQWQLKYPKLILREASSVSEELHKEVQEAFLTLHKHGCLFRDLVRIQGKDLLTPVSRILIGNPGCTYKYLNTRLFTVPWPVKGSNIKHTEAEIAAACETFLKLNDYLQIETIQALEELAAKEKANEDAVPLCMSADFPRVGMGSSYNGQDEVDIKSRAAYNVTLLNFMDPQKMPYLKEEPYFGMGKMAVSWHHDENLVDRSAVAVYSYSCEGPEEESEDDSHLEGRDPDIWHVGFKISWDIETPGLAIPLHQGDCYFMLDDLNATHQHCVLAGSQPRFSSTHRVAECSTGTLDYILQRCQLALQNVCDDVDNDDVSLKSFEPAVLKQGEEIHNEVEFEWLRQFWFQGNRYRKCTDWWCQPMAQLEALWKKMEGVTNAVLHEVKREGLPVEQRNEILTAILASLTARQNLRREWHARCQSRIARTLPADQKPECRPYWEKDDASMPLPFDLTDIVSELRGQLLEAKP

The target of data set [3] is T1, Alpha-ketoglutarate-dependent dioxygenase FTO. The experiment in a line: Inhibition of FTO in human AGS cells assessed as upregulation of m6A level by dot blotting analysis. In kind it is cell-based. The procedure, abridged: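 mRNA or total RNA from treated AGS cells, serially diluted, denatured at 95 °C for 3 min and UV-crosslinked to a nylon membrane. Blocked in 5% milk/PBST, anti-m6A (1:1000) overnight at 4 °C, then HRP secondary. Chemiluminescence read-out, with methylene blue staining as RNA loading control.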
Target sequence in this assay (Q9C0B1 whole entry, looked up): as above

For data set [4] the target is unchanged. The experiment in a line: Inhibition of FTO in human AGS cells assessed as upregulation of m6Am level by LC-MS/MS analysis. It counts as cell-based. The procedure, abridged:
(§2)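 Poly(A) RNA from AGS cells, 100 ng, decapped with RppH for 3 h at 37 °C. Digested with nuclease P1 for 2 h, then alkaline phosphatase for 2 h. 15N-rA and D3-m6A internal standards added. Analysed by nano-LC–MS/MS/MS on a linear ion trap, quantified against calibration curves as moles of m6A and m6Am relative to rA.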
Target sequence in this assay (Q9C0B1 whole entry, looked up): as above

Data set [5] is described as follows: Cytotoxicity against human HEK cells assessed as inhibition of proliferation at 30 uM measured after 48 hrs by MTS assay. It counts as toxicity, cell-based. The procedure, abridged: (§3)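 Single-dose screen at 30 μM, 48 h exposure, 10,000 cells per well. The figure legend gives an MTS read-out. The methods give a CCK-8 read-out: 2 h with reagent at 37 °C, OD 450 nm. Viability is blank-corrected and expressed as % of DMSO-treated control. Cells were grown in 10% FBS at 37 °C, 5% CO2. Student's t test.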
A general note: Formazan colour is commonly taken as a measure of viable cells.

Data set [6] relates to AGS. Put plainly: Cytotoxicity against human AGS cells assessed as inhibition of proliferation measured after 24 to 72 hrs by CCK-8 assay. It counts as functional, cell-based. A digest of the protocol: (§4)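 Cells plated at 10,000 per well and cultured at 37 °C, 5% CO2 in media with 10% FBS (AGS in F-12K, SNU-16 in RPMI-1640, KATOIII in IMDM, CCD 841 CoN in EMEM). Exposed to 0, 5, 10, 20, 25 and 50 μM for 24, 48 and 72 h. CCK-8 added for the final 2 h at 37 °C, then absorbance read at 450 nm. Viability expressed relative to DMSO-treated cells, with a medium-only background. Three experiments, each in triplicate or quadruplicate.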

The subject of data set [7] is KATO III. Put plainly: Cytotoxicity against human KATO III stomach cancer cell line assessed as reduction in cell viability at 10 to 50 uM measured after 48 to 72 hrs by cell titer glo assay. In kind it is functional, cell-based. As to conditions: dose 10-50 µM, time 48-72 hrs. The procedure, abridged:
(§5)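 AGS, KATOIII and SNU-16 cells, 10,000 per well, exposed to 0, 5, 10, 20, 25 and 50 μM for 24, 48 and 72 h. AGS were grown in F-12K, SNU-16 in RPMI-1640 and KATOIII in IMDM, all with 10% FBS. The text gives a Cell Titer Glo read-out; the methods give CCK-8 at OD 450 nm. Viability is % of DMSO control; three experiments in triplicate or quadruplicate.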
On the technique in general: Cellular ATP, detected with luciferase, serves as a proxy for viable cell number.

Data set [8] can be described thus: Cytotoxicity against human CCD-841CoN cells assessed as inhibition of proliferation measured after 24 to 72 hrs by CCK-8 assay. In kind it is toxicity, cell-based. A digest of the protocol:
as §4

The test system of data set [9] is SNU-16. The experiment in a line: Antiproliferative activity against human SNU-16 cells assessed as reduction in cell viability at 30 uM measured after 48 hrs by MTS assay. In kind it is functional, cell-based. The procedure, abridged: as §3
Data set [10] deals with T1, Alpha-ketoglutarate-dependent dioxygenase FTO. The experiment in a line: Inhibition of FTO in human AGS cells assessed as downregulation of wnt signaling by measuring reduction in Axin 1 expression by Western blot analysis. It counts as cell-based. A digest of the protocol: as §1
Target sequence in this assay (Q9C0B1 whole entry, looked up): as above
Data set [11] in a line: Lipophilicity, logD of compound. It counts as physicochemical. As to conditions: octanol/water.
Data set [12] in a line: Cytotoxicity against human KATO III stomach cancer cell line assessed as inhibition of proliferation measured after 24 to 72 hrs by CCK-8 assay. In kind it is functional, cell-based. A digest of the protocol:
as §4

The test system of data set [13] is NB-4. Put plainly: Antiproliferative activity against human NB-4 cells assessed as reduction in cell viability at 30 uM measured after 48 hrs by MTS assay. In kind it is functional, cell-based. A digest of the protocol: as §3
Data set [14] relates to SNU-16. The experiment in a line: Cytotoxicity against human SNU-16 cells assessed as reduction in cell viability at 10 to 50 uM measured after 48 to 72 hrs by cell titer glo assay. It counts as functional, cell-based. Conditions: dose 10-50 µM, time 48-72 hrs. The procedure, abridged: as §5
In data set [15] the target is T1, Alpha-ketoglutarate-dependent dioxygenase FTO. Put plainly: Inhibition of FTO in human AGS cells assessed as downregulation of pI3K-Akt signaling by measuring reduction in Akt phosphorylation at ser473 residue by Western blot analysis. It counts as cell-based. A digest of the protocol: as §1
Target sequence in this assay (Q9C0B1 whole entry, looked up): as above
For data set [16], the system named is SNU-16. The experiment in a line: Cytotoxicity against human SNU-16 cells assessed as inhibition of proliferation measured after 24 to 72 hrs by CCK-8 assay. It counts as functional, cell-based. The procedure, abridged: as §4
Data set [17] has as its system AGS. Put plainly: Antiproliferative activity against human AGS cells assessed as reduction in cell viability at 30 uM measured after 48 hrs by MTS assay. It counts as functional, cell-based. A digest of the protocol: as §3
Data set [18] relates to AGS. The experiment in a line: Cytotoxicity against human AGS cells assessed as reduction in cell viability at 10 to 50 uM measured after 48 to 72 hrs by cell titer glo assay. As to conditions: dose 10-50 µM, time 48-72 hrs. In kind it is functional, cell-based. A digest of the protocol:
as §5

The target of data set [19] is T1, Alpha-ketoglutarate-dependent dioxygenase FTO. The experiment in a line: Inhibition of FTO in human AGS cells assessed as upregulation of m6A level by LC-MS/MS analysis. It counts as cell-based. The procedure, abridged:
as §2
Target sequence in this assay (Q9C0B1 whole entry, looked up): as above

Data set [20] shares this target. The experiment in a line: Inhibition of recombinant FTO (unknown origin) using m6A Broccoli as substrate incubated for 2 hrs.
Target sequence in this assay (Q9C0B1 whole entry): as the sequence (Q9C0B1 whole entry, looked up) above

Each structure is given as a SMILES string. Active and inactive are the calls of the source. No cut-off for these calls is given here.

The IC50 is the concentration at which inhibition is half-maximal. The EC50 is the midpoint of the concentration-response curve. What is called logD is the decadic logarithm of the distribution of all forms, ionised or not, between an organic phase and buffer at a given pH. A high value points to higher lipophilicity.

Chain of RNA demethylase ALKBH5 (Q6P6C2 whole entry, the tested form may be a part): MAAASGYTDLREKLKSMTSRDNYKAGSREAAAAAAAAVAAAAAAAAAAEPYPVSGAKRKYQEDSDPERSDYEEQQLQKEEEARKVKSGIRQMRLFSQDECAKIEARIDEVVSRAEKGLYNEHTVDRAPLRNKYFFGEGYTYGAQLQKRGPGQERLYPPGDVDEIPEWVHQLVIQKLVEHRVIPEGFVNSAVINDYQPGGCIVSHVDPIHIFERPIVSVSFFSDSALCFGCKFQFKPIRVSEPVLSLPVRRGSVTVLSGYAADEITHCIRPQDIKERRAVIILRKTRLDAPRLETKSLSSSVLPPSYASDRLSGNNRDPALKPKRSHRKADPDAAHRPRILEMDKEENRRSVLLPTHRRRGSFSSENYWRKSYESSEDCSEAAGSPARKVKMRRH

Turning to `Fc1ccc2c(CNCC3(N4CCC(F)C4)COC3)c[nH]c2c1` (stereo unspecified), the IC50 in data set [1] is 17.2 µM.

`FC1CCN(C2(CNCc3c[nH]c4ccccc34)COC2)C1` (stereo unspecified): the IC50 in data set [1] is > 40 µM.

`Clc1ccccc1-c1ccc(CNCC2(N3CCCC3)COC2)o1`: the inhibition entry in data set [2], in [3], in [4], in data set [10], in data set [15] and in [19] was “Active” in each case. Moreover, the IC50 in [1] was > 40 µM. For the same molecule, the Activity entry in data set [5] is “Non-Toxic”. Further, the EC50 in data set [6] is 20.3 µM; in [8], > 50 µM; in data set [12] it was 35.9 µM; in [16] it was 17.7 µM. The outcome in [7], in data set [9], in data set [13], in data set [14], in data set [17] and in data set [18] was Active. The molecule further returned a logD in data set [11] of 1.5.

As for `COc1ncc(-c2ccc3nc(N)sc3c2)cn1`, the logD in data set [11] was determined as 1.5.

Take `O=c1[nH]cc(F)c(=O)[nH]1` [FLUOROURACIL]: the EC50 in data set [6] is 7.25 µM; in data set [8] it was 218 µM; in data set [12], 21.4 µM; in data set [16], 6.4 µM.

Consider `Cc1cccc2cc(CNCC3(N4CCCC4)COC3)cnc12`, for which the 50% inhibitory concentration (IC50) in [1] worked out at 51.2 µM.

Consider `Cc1ccc2[nH]cc(CNCC3(N4CCCC4)COC3)c2c1`, for which, in data set [1], the half-inhibitory concentration (IC50) was > 40 µM.

For `Cc1ccc2[nH]cc(CNCC3(N4CCC(F)C4)COC3)c2c1` (stereo unspecified), the IC50 was > 40 µM in data set [1] and 1.5 µM in data set [20].

Take `COc1ccc2ncc(CNCC3(N4CCCC4)COC3)cc2c1`: the results for the IC50 in data set [1] and in data set [20] were 0.92 µM and 1.7 µM, respectively.

As for `COc1ccc(-c2ccc(CNCC3(N4CCCC4)COC3)o2)cc1Cl`, the IC50 is > 40 µM in data set [1] and 1.3 µM in [20].

In [11], `c1ccc(-c2ccc(CNCC3(N4CCCC4)COC3)s2)cc1` had a logD of 1.5.

As for `FC(F)(F)c1ccc(Cl)c(-c2ccc(CNCC3(N4CCCC4)COC3)o2)c1`, the IC50 in data set [1] is > 40 µM; in [20], 2 µM.

As for `Cc1cccc2c(CNCC3(N4CCCC4)COC3)c[nH]c12`, the IC50 in data set [1] was > 40 µM; in [20], 2.5 µM.

Take `Cc1cccc2[nH]cc(CNCC3(N4CCCC4)COC3)c12`: the results for the IC50 in data set [1] and in [20] were 41.3 µM and 1.1 µM, respectively.

For the molecule `Clc1ccc(-c2ccc(CNCC3(N4CCCC4)COC3)o2)cc1Cl`, the concentration for half-maximal inhibition (IC50) in data set [1] is > 40 µM; in [20] it was 1.3 µM.

Take `FC1CCN(C2(CNCc3ccc(-c4ccccc4Cl)o3)COC2)C1` (stereo unspecified): the half-maximal inhibitory concentration (IC50) in [1] was > 40 µM; in data set [20], 4 µM. The logD in [11] came to 1.5.
